ChEMBL document CHEMBL3861968, “Neuroactive and Anti-inflammatory Frankincense Cembranes: A Structure-Activity Study” (J Nat Prod, 2016)

Assays:
Format in all cases: cell-based
[1] = Inhibition of TNFalpha-induced NFkappaB activation in mouse NIH-3T3 cells expressing NFkappaB (unknown origin) preincubated for 15 mins followed by TNFalpha addition measured after 6 hrs by luciferase reporter gene assay; conditions: NIH3T3
[2] = biological target: T1, Heat sensitive channel TRPV3 (Rattus norvegicus) (UniProt Q4QYD9); assay: Activation of rat TRPV3 overexpressed in HEK293 cells assessed as increase in 2-aminoethoxydiphenyl borate-induced intracellular calcium concentration by Fluo-4AM dye-based spectrofluorometry relative to ionomycin
T1 sequence (whole entry): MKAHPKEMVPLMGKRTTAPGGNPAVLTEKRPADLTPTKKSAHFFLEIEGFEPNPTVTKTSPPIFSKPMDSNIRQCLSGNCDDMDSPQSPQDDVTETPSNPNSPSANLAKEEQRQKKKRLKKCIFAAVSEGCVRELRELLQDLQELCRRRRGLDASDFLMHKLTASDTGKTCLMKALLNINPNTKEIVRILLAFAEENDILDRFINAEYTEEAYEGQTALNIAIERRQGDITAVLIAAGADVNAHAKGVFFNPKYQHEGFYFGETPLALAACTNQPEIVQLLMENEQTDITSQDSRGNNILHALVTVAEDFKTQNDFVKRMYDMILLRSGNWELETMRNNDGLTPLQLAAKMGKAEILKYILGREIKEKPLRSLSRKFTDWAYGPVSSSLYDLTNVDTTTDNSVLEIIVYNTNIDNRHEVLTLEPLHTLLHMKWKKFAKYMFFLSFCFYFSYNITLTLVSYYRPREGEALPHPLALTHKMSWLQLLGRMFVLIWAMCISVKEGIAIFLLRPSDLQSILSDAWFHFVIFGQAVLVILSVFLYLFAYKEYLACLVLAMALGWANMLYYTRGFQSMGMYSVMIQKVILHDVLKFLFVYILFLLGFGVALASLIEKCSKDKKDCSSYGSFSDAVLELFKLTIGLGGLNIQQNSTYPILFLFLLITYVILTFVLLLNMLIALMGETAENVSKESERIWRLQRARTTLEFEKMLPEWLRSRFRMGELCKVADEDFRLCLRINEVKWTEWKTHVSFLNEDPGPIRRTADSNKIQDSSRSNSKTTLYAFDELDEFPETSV
Procedure, shortened: (§1)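 Stable rat TRPV3 HEK293 cells in MEM with 10% FBS, 37 °C, 5% CO2. Pre-sensitized with 2-APB (100 μM). Loaded 1 h at room temperature with Fluo-4 AM (4 μM), washed, held in Tyrode's buffer pH 7.4 in a stirred cuvette. Untransfected HEK293 baseline subtracted. EC50 taken from sigmoidal variable-slope fit. Efficacy expressed relative to 4 μM ionomycin. At least triplicate.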

[3] = biological target: T2, Heat sensitive channel TRPV3 (Rattus norvegicus, UniProt Q4QYD9); assay: Activation of rat TRPV3 overexpressed in HEK293 cells assessed as increase in 2-aminoethoxydiphenyl borate-induced intracellular calcium concentration by Fluo-4AM dye-based spectrofluorometry; procedure, shortened: as §1
T2 sequence (Q4QYD9 whole entry): T1 sequence (whole entry)

[4] = biological target: T2, Heat sensitive channel TRPV3; assay: Antagonist activity at rat TRPV3 overexpressed in HEK293 cells assessed as inhibition of thymol-induced increase in intracellular Ca2+ levels preincubated for 5 mins prior to thymol-stimulation by Fluo-4AM dye-based spectrofluorometry
Procedure, shortened: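 Compounds added 5 min before thymol (100 μM). Thymol-alone response taken as 100%. IC50 of inhibition of the [Ca2+]i rise taken from sigmoidal variable-slope fit. At least triplicate. ANOVA with Bonferroni.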

[5] = biological target: T3, Transient receptor potential cation channel subfamily V member 3 (Mus musculus, UniProt Q8K424); assay: Agonist activity at mouse YFP-tagged TRPV3 expressed in HEK293 cells assessed as increase in calcium influx by Fluo-2-AM dye based microscopic analysis
T3 sequence (Q8K424 whole entry): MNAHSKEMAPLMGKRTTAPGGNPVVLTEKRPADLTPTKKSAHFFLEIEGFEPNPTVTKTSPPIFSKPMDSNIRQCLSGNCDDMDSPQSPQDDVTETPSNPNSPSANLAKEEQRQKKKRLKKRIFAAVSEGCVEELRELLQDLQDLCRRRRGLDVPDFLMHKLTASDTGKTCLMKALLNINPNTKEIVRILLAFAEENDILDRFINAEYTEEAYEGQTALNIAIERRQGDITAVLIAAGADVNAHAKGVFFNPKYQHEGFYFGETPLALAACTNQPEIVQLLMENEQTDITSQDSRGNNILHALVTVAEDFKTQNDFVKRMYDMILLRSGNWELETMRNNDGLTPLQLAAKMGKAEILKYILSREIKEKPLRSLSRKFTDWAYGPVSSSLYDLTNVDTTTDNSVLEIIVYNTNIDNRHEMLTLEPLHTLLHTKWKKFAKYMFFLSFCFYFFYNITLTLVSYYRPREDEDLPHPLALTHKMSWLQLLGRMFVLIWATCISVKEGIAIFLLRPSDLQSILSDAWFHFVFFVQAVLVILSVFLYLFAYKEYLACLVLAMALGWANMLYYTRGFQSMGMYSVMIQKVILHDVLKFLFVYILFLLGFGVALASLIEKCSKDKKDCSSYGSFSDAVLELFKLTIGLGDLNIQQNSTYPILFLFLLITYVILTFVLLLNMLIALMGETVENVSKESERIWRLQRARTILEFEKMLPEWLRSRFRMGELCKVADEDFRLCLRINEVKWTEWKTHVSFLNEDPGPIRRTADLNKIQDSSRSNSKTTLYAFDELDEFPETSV

Structure (SMILES) | IC50 [1] | Emax [2] | EC50 [3] | IC50 [4] | EC50 [5]
C/C1=C\C[C@]2(C(C)C)CC[C@@](C)(O2)[C@@H](OC(=O)/C=C/c2ccccc2)CC/C(C)=C/CC1 | > 50 µM | – | – | – | –
C/C1=C\C[C@]2(C(C)C)CC[C@@](C)(O2)[C@@H](OC(=O)c2ccccc2)CC/C(C)=C/CC1 | > 50 µM | – | – | – | –
C/C1=C\C[C@]2(C(C)C)CC[C@@](C)(O2)[C@@H](OC(=O)Cc2ccccc2)CC/C(C)=C/CC1 | 22.4 µM | 25.6% | 1.2 µM | 21.7 µM | –
CC(=O)O[C@H]1CC/C(C)=C/CC[C@]2(C)O[C@@H]2C[C@]2(C(C)C)CC[C@@]1(C)O2 | > 50 µM | 57.7% | 8.8 µM | 13.2 µM | –
Cc1ccc(C(C)C)c(O)c1 [THYMOL] | – | 49.4% | 29 µM | – | –
CC(=O)O[C@H]1CC/C(C)=C/CC/C(C)=C/C[C@]2(C(C)C)CC[C@@]1(C)O2 | > 50 µM | 43.4% | 1.4 µM | 2.2 µM | 16 µM
C/C1=C\C[C@]2(C(C)C)CC[C@@](C)(O2)C(=O)CC/C(C)=C/CC1 | > 50 µM | – | – | – | –
C/C1=C\CC/C(C)=C/C[C@](O)(C(C)C)CC/C(C)=C/CC1 | > 50 µM | 62.4% | 0.17 µM | 0.15 µM | –
CC(=O)O[C@H]1CC[C@@]2(C)O[C@H]2CC/C(C)=C/C[C@]2(C(C)C)CC[C@@]1(C)O2 | > 50 µM | 31.6% | 8.6 µM | 21.1 µM | –
NC(=O)c1sc(-c2ccsc2)cc1N | 7.9 µM | – | – | – | –
C/C1=C\C[C@]2(C(C)C)CC[C@@](C)(O2)[C@H](O)CC/C(C)=C/CC1 | > 50 µM | 38% | 7.3 µM | 12.3 µM | –
CC1=C2CC/C(C)=C/CC[C@]3(C)O[C@@H]3CC/C(C)=C/[C@@H]2OC1=O | > 50 µM | 21.3% | 30.1 µM | > 100 µM | –
C/C1=C\C[C@]2(C(C)C)CC[C@@](C)(O2)[C@@H](O)CC/C(C)=C/CC1 [INCENSOLE] | > 50 µM | 65.1% | 2.1 µM | 2.1 µM | –
CCCCCCCCC(=O)O[C@H]1CC/C(C)=C/CC/C(C)=C/C[C@]2(C(C)C)CC[C@@]1(C)O2 | 35.5 µM | – | – | – | –
C/C1=C\CC[C@]2(C)O[C@@H]2C[C@]2(C(C)C)CC[C@@](C)(O2)[C@@H](O)CC1 | > 50 µM | 27.2% | 25.4 µM | > 100 µM | –
CC1=C2CC/C(C)=C/CC[C@]3(C)O[C@@H]3CC/C(C)=C/[C@@H]2OC1 | > 50 µM | – | – | – | –
